The record followed here is ChEMBL document CHEMBL4330151, “Antiviral Compounds from Codiaeum peltatum Targeted by a Multi-informative Molecular Networks Approach” (J Nat Prod, 2019).

For one data set, the system named is Chikungunya virus. Put plainly: Antiviral activity against Chikungunya virus Indian Ocean strain 899 infected in African green monkey Vero cells assessed as protection against virus-induced cytopathic effect after 5 days by MTS assay. The following applies: Indian Ocean strain 899, Vero, 120 h. The format is functional, organism-based. For orientation: Protection from cytopathic effect is a common read-out in antiviral testing.

A short description of data set [1]: Cytotoxicity against African green monkey Vero cells by MTS assay. It counts as cell-based. The following applies: chlorocebus sabaeus. An outline of the steps:
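Uninfected Vero A cells were exposed to the same compound concentrations as the CHIKV antiviral plates and incubated 5 days at 37 °C, 5% CO2. MTS/PMS was added for 1.5 h and absorbance read at 498 nm. OD values were converted to control percentages, and CC50 was obtained by logarithmic interpolation. Values are medians ± absolute deviation of at least three independent assays.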
On the technique in general: Formazan colour is commonly taken as a measure of viable cells.

Data set [2] can be described thus: Inhibition of ZIKV N-terminal His6-tagged NS5 protein expressed in Escherichia coli using (Poly U) RNA template […] in presence of ATP by picogreen dye based assay. The arrangement: species or system Zika virus.
Data set [3] is described as follows: Inhibition of GTP-bodipy binding to ZIKV N-terminal His6-tagged NS5 protein expressed in Escherichia coli after 15 mins by fluorescence polarization assay. The arrangement: species or system Zika virus. Conditions: read-out: Kd(app). The method, boiled down:
(§1)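 Buffer was 50 mM Tris pH 7.5, 50 mM NaCl, 0.01% NP40 and 1 mM DTT, with 50 nM GTP-bodipy. NS5 was 300 nM for DENV-2 and 150 nM for ZIKV, with seven compound concentrations in 5% DMSO. Plates were incubated 15 min at room temperature, and fluorescence polarization was read at 485/520 nm after background subtraction. Kdapp was curve-fitted from triplicates in a single experiment.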

Data set [4] can be described thus: Inhibition of DENV2 N-terminal His6-tagged NS5 protein expressed in Escherichia coli using (Poly U) RNA template […] in presence of ATP/Triton-X-100 by picogreen dye based assay. Further details: species or system dengue virus type 2.
A short description of data set [5]: Inhibition of GTP-bodipy binding to DENV2 N-terminal His6-tagged NS5 protein expressed in Escherichia coli after 15 mins by fluorescence polarization assay. Further details: species or system dengue virus type 2. Conditions: read-out: Kd(app). An outline of the steps: as §1
Data set [6] in a line: Inhibition of DENV2 N-terminal His6-tagged NS5 protein expressed in Escherichia coli using (Poly U) RNA template […] in presence of ATP by picogreen dye based assay. Further details: species or system dengue virus type 2.
A short description of data set [7]: Inhibition of ZIKV N-terminal His6-tagged NS5 protein expressed in Escherichia coli using (Poly U) RNA template […] in presence of ATP/Triton-X-100 by picogreen dye based assay. Further details: species or system Zika virus.
Data set [8] in a line: Selectivity index, ratio of CC50 for African green monkey Vero cells to EC50 for Chikungunya virus Indian Ocean strain 899 infected in African green monkey Vero cells. Conditions: read-out: Ratio CC50/EC50. It counts as toxicity. An outline of the steps: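 SI is CC50 (Vero) divided by EC50 (CHIKV) from the same 5-day MTS assay. For CC50, uninfected Vero A cells were exposed to the same compound concentrations. CC50 is the concentration reducing viable cells by 50%, by logarithmic interpolation of OD 498 nm control percentages. Median of ≥3 independent assays.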

On to `CC1(C)Oc2c(c(=O)[nH]c3ccccc23)[C@H]2[C@@H](Cl)[C@](C)(O)CC[C@@H]21`, for which the EC50 in the data set with Chikungunya virus is greater than 288 µM. In [1], the CC50 was greater than 288 µM.
Turning to `COc1cc2c(C)c3c(cc2c2cc(O)c(C)cc12)O[C@H]1c2c(cc(O)c4cc(C)c(O)cc24)C(C)(C)C(=O)[C@@]1(OC)O3`, the IC50 in data set [2] was 4.8 µM; in data set [4], greater than 100 µM; in [6], 4.5 µM; in data set [7], greater than 100 µM. Further, the Kd in data set [3] and in data set [5] was greater than 100 µM throughout. Further, the EC50 with Chikungunya virus was greater than 86 µM. The compound further gave a half-maximal cytotoxic concentration (CC50) in data set [1] greater than 172 µM.
Consider `Cn1c(=O)c2c(c3ccccc31)OC(C)(C)[C@H]1CC[C@@](C)(O)[C@H](Cl)[C@H]21`, for which the concentration for half-maximal inhibition (IC50) in data set [2] is greater than 138 µM; in data set [6] it was greater than 119 µM. In the data set with Chikungunya virus, the EC50 was greater than 277 µM. In data set [1], the CC50 is greater than 208 µM.
In the case of `CO[C@]12Oc3c(cc4c(c3C)C(=O)C(=O)c3cc(C)c(O)cc3-4)O[C@H]1c1c(cc(O)c3cc(C)c(O)cc13)C(C)(C)C2=O`, the IC50 in [2] was found to be 8.1 µM; in [4], 67.2 µM; in data set [6], 12.1 µM; in data set [7], 36 µM. Moreover, the Kd in [3] worked out at 32.1 µM; in data set [5], 9.3 µM. The EC50 in the data set on Chikungunya virus is greater than 172 µM. The CC50 in [1] is greater than 172 µM.
As for `CC(=O)OCn1c(=O)c2c(c3ccccc31)OC(C)(C)[C@H]1CC[C@@](C)(O)[C@H](Cl)[C@H]21`, the IC50 in data set [2] was greater than 138 µM; in data set [6] it was greater than 119 µM. In the data set with Chikungunya virus, the concentration giving a half-maximal response (EC50) was greater than 239 µM. The compound also gave a CC50 in data set [1] greater than 239 µM.
`C=C(C)[C@@]12OC3(c4ccccc4)O[C@@H]1[C@@H]1[C@@H]4O[C@]4(CO)[C@@H](O)[C@@]4(O)[C@@H](C[C@H](C)[C@@H]4OC(=O)c4ccccc4)[C@@]1(O3)[C@](C)(O)[C@@H]2OC(=O)c1ccccc1`: the selectivity ratio in data set [8] was found to be 5. For the same compound, the half-maximal inhibitory concentration (IC50) in data set [2] and in data set [6] was greater than 69 µM throughout. Also, in the data set on Chikungunya virus, the concentration giving a half-maximal response (EC50) is 10 µM. In data set [1], this compound registered a half-maximal cytotoxic concentration (CC50) of 52 µM.
`COc1cc2c3c(cc(O)c2cc1C)C(C)(C)C(=O)[C@@]1(OC)Oc2c(cc4c(cc(OC)c5cc(C)c(O)cc54)c2C)O[C@@H]31`: the IC50 in [2] was 10.9 µM; in data set [4] it was greater than 100 µM; in [6] it was 14.5 µM; in data set [7], greater than 100 µM. In addition, the Kd in [3] and in data set [5] was greater than 100 µM throughout.
In the case of `COc1cc2c3c(cc(O)c2cc1C)C(C)(C)C(=O)[C@@]1(OC)Oc2c(cc4c(cc(OC)c5cc(C)c(OC)cc54)c2C)O[C@@H]31`, the IC50 in [2] was 13.6 µM; in data set [4], greater than 100 µM; in data set [6], 21.7 µM; in [7] it was greater than 100 µM. Moreover, the Kd in data set [3] and in data set [5] was greater than 100 µM in each case.
For the compound `Cn1c2c(c(=O)c3ccccc31)[C@H]1[C@@H](Cl)[C@](C)(O)CC[C@@H]1C(C)(C)O2`, the 50% effective concentration (EC50) with Chikungunya virus was greater than 277 µM. For the same compound, the 50% cytotoxic concentration (CC50) in data set [1] is greater than 277 µM.
Turning to `COc1cc2c3c(cc(O)c2cc1C)C(C)(C)C(=O)[C@]1(OC)Oc2c(cc4c(cc(OC)c5cc(C)c(OC)cc54)c2C)O[C@@H]31`, the 50% inhibitory concentration (IC50) was 12.7 µM in data set [2], greater than 100 µM in data set [4], 17.8 µM in data set [6] and greater than 100 µM in data set [7]. For the same compound, the Kd in data set [3] and in data set [5] was greater than 100 µM each time.
Consider `C=C(C)[C@@]12OC3(c4ccccc4)O[C@@]4([C@H]([C@H]1O)[C@@H]1O[C@]1(CO)[C@@H](O)[C@@]1(O)[C@H]4C[C@H](C)[C@@H]1OC(=O)c1ccccc1)[C@](C)(O3)[C@@H]2OC(=O)c1ccccc1`, for which the selectivity ratio in data set [8] was found to be 11. For the same compound, the IC50 in data set [2] and in data set [6] was greater than 69 µM in each case. Besides, the EC50 with Chikungunya virus was 4.4 µM. Further, in data set [1], the CC50 came out at 49 µM.
`COc1cc2c(C)c3c(cc2c2cc(O)c(C)cc12)O[C@H]1c2c(cc(O)c4cc(C)c(O)cc24)C(C)(C)C(=O)[C@]1(OC)O3`: the 50% inhibitory concentration (IC50) in data set [2] was 8.1 µM; in data set [4], greater than 100 µM; in data set [6], 9.1 µM; in [7], greater than 100 µM. In addition, the Kd in data set [3] and in data set [5] was greater than 100 µM in each case. In the data set on Chikungunya virus, the EC50 is greater than 172 µM. For the same compound, the CC50 in data set [1] is greater than 129 µM.
On to `Nc1ncnc2c1ncn2[C@@H]1O[C@H](COP(=O)(O)OP(=O)(O)OP(=O)(O)O)C[C@H]1O`, for which the figures for the 50% inhibitory concentration (IC50) in data set [2] and in data set [6] were 0.14 µM and 0.07 µM, respectively.

For orientation: EC50 means the concentration at which the effect is half-maximal. The CC50 is the concentration at which the toxic effect on the cells reaches its halfway point. A word on the IC50: it is the midpoint of a concentration-inhibition curve.
